Bioassay records: PubChem BioAssay, several laboratories
Hep lipid drop: modulators of hepatic lipid droplet formation; AML12 mouse hepatocytes, oleate lipid droplets, BODIPY imaging; inhibition, % at 6.5 µM; hit rate 0.4% among 240,000;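 active = lipid droplet intensity inhibited by at least 50%, with more than 500 cells counted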
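Technique: fluorescence imaging, 20x objective, two fields per well / Assay system: AML12 hepatocytes (mouse) / Measure: % inhibition of lipid droplet signal / Doses: 6.5 µM single-point dosing / Incubation: overnight exposure / Reagent: 100 µM oleic acid challenge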
PHOSPHO1 inh: blocks human PHOSPHO1 phosphatase activity. Q8TCT1. recombinant PHOSPHO1, absorbance phosphatase assay. inhibition, % at 13.3 µM. hit rate 1.1% among 290,000; in the data active = inhibition above about 60%
Target sequence (Q8TCT1 whole entry, looked up): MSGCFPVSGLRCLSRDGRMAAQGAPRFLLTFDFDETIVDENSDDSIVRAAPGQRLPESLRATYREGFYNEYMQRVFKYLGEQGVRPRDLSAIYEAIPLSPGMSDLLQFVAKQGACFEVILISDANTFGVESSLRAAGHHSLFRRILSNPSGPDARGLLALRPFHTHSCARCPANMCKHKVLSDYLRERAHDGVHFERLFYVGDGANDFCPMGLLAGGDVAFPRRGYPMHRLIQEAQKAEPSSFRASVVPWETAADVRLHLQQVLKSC
CHT inh: inhibitors of human choline transporter CHT. Q9GZV3. AID 488975. CHT-expressing cells, membrane potential dye, choline response; active compounds read low. hit rate 0.86% among 310,000. B-score at 10 µM;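 active = B-score over 3 SD under the library average, and starting fluorescence ratio not unusually high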;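 note: choline stimulus applied at its EC90 after an EC20 pre-addition; B-score computed on integrated fluorescence ratio after choline addition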
HSF1 inh: HSF1 inhibition; NIH3T3-HGL HSE-luciferase, MG132-induced, luminescence 8 h; active compounds read low; activity change, negative = inhibition, % at 7.5 µM (by protocol); hit rate 0.77% among 300,000; AID 2098;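 active = more than half of replicate wells show activity change below -50%, luminescence cut by over half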;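 note: luciferase reports HSF-1 transcriptional activity via heat shock element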
HSF-1 act: increases HSF-1 driven luciferase reporter signal; NIH3T3-HGL HSF-1 luciferase reporter, MG132, 8 h; 100% = twice DMSO control signal; activation, % at 9 µM; hit rate 1.7% among 300,000; AID 504408;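 active = mean replicate activation of at least 50% with a set share of replicates each reaching 50%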
CHT PAM: allosteric activators of human choline transporter CHT; B-score at 10 µM; AID 488977; CHT-expressing cells, membrane potential dye, choline EC20; active compounds read high; LV-AA mutant CHT in HEK293 cells; hit rate 0.49% among 310,000;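 active = initial fluorescence not abnormally high and integrated response B-score, plate-corrected, over 3 SD above library mean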
Numbers stand for hits; 0 = inactive; ? = inconclusive; - = no result shown. Only some compounds are listed: those with a hit (about 4.9% of all), similar ones and a draw of the others.

SMILES	Hep lipid drop	PHOSPHO1 inh	CHT inh	HSF1 inh	HSF-1 act	CHT PAM
COc1ccc(/C=C/C(=O)Nc2cc(=O)n(C)c(=O)n2C)cc1	?	0	0	0	60	0
O=C(NC(=S)Nc1ncccn1)c1ccc(Cl)cc1Cl	0	0	0	0	64.3	0
CC1=C(SCCC#N)S/C(=C2\SC(C)=C(SCCC#N)S2)S1	-	95.2	0	0	0	0
O=C1NC(=O)/C(=C/c2ccc(-c3cc(C(=O)O)ccc3Cl)o2)S1	0	0	0	0	0	0
CC(C)c1ccc(NC(=O)N(CCc2nc3ccccc3[nH]2)C2CCCC2)cc1	-	0	0	-60.9	0	0
COc1ccc(N=Nc2ccc3ccccc3c2)c(O)c1	0	0	0	0	0	0
Cc1csc(NC(=O)Cc2c[nH]c3ccccc23)n1	-	0	0	0	63.2	0
COc1ccc(S(=O)(=O)NCCC(=O)NCc2cccs2)cc1	-	0	0	-70.3	0	0
c1ccc(CCNc2nc(-c3ccncc3)cs2)cc1	0	0	0	0	0	0
CC(Sc1ccccc1)C(=O)Nc1ccc(N2CCOCC2)cc1 (configuration not stated)	0	0	0	0	0	0
COc1cccc(NC(=S)N(CCC(C)C)C(C)c2ccncc2)c1 (configuration not stated)	0	0	0	0	0	0
Cc1ccc(-n2cc3c(=O)n(C)c(=O)n(C)c3c2)cc1C	-	0	0	0	0	0
Cn1cc([N+](=O)[O-])c(C(=O)Nc2ccc(C3CCCCC3)cc2)n1	0	0	0	0	75	0
CCOCCCN(C(=O)CCC(=O)Nc1cc(C)on1)C(C(=O)NC(C)(C)C)c1ccccc1Cl (configuration not stated)	0	0	0	0	0	0
CCOC(=O)CN1C(=O)N[C@@H](c2cccs2)C(C(=O)OC)=C1C	-	-	0	0	0	0
Cn1nc(C(=O)NCc2ccccc2)cc1C(=O)NCc1ccccc1	0	0	0	0	0	0
O=[N+]([O-])c1ccc(COn2nnc3ccccc32)cc1	0	0	0	0	0	0
Cc1ccc(Cn2ccc(NC(=O)c3nn(C)cc3[N+](=O)[O-])n2)cc1	0	0	0	0	76	0
O=C(CSc1ccc(F)cc1)Nc1ccc(C2SCCS2)cc1	0	0	0	0	60	0
Cc1nnc(-c2cnn(-c3ccccc3)c2N)n1Cc1cccc(C(F)(F)F)c1	-	0	0	-60	0	0
N#CCc1nc2ccccc2c(=O)[nH]1	0	0	0	0	65	0
CCOC(=O)c1ccc(NC(=O)CSc2nnc(-c3ccncc3)n2C)cc1	0	0	0	0	0	0
CCN(/C=N/c1sc2c(c1C#N)CCCCC2)CC	-	0	0	0	59.9	0
CCN(CC)CCCn1c(=S)[nH]c2ncccc2c1=O	0	0	0	0	61.8	0
COc1ccc(C2C(C(C)=O)=C(C)N=c3s/c(=C\c4cc(C)n(C)c4C)c(=O)n32)c(OC)c1 (configuration not stated)	-	71.1	0	0	0	0
SMILES	Hep lipid drop	PHOSPHO1 inh	CHT inh	HSF1 inh	HSF-1 act	CHT PAM
Cc1ccc(NCC(O)C(O)C(O)CO)cc1C (configuration not stated)	0	0	0	0	0	0
O=C(Nc1ccc(N2CCN(C(=O)c3ccccc3)CC2)cc1)c1cc([N+](=O)[O-])ccc1N1CCOCC1	0	0	0	0	0	0
CN(C)CCCNCCCNC(=O)c1ccco1	0	0	0	0	0	0
Cc1cc(C)c(CN2CCC(n3nccc3NC(=O)c3ccccc3Cl)CC2)cc1C	0	0	0	0	0	0
O=C(Cc1cccs1)NCCS(=O)(=O)N1CCN(c2ccccc2F)CC1	-	-	0	0	0	0
COc1cccc(-c2nnc(SCc3nc4ccccc4[nH]3)n2N)c1	0	0	0	0	71	0
O=C(Nc1ccc2ccccc2c1)c1ccc(Br)o1	0	0	0	0	64.9	0
